Our source for the Ki, Activity and IC50 values is ChEMBL document CHEMBL1136929 (J Med Chem, 2009).

Molecules are shown by their SMILES. Calls of active or inactive are those of the source. The calls are words filed in the database; no cut-off is given here.

One test deals with Cannabinoid receptor 1 (Homo sapiens, UniProt P21554). The experiment in a line: Displacement of [3H]CP-55940 from human recombinant CB1 receptor expressed in HEK293 cells. Type of test: cell-based.
The next test concerns the target Cannabinoid receptor 2 (Homo sapiens, UniProt P34972). The experiment in a line: Displacement of [3H]CP-55940 from human recombinant CB2 receptor expressed in HEK293 cells. Format: cell-based.
Test [1] has as its system Jurkat. The experiment in a line: Cytotoxicity against human Jurkat cells at 10 uM after 48 hrs by WST1 assay in presence of AM630. Format: functional, cell-based. Put shortly:
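Jurkat cells (2 × 10⁴ per well) in serum-free medium, after 2 h, exposed to compound (10 µM) together with CB2 antagonist AM630 (1 µM) for 48 h. Viability by WST-1 (60 min, 37 °C, A450) against solvent controls. Two experiments in triplicate.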
(Tetrazolium assays rely on reduction of a dye to a coloured formazan, in cell work by metabolically active cells.)

A short description of test [2]: Cytotoxicity against human U87MG cells at 10 uM after 48 hrs by WST1 assay. Type of test: functional, U-87MG ATCC. In a few lines:
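U87MG cells (4 × 10³ per well) in serum-free medium, attached 24 h, then exposed to compound at 10 µM for 48 h (DMSO stock diluted in medium). Viability inhibition by WST-1 (60 min, 37 °C, A450) compared with solvent-treated controls.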

The test system of test [3] is Jurkat. The experiment in a line: Cytotoxicity against human Jurkat cells after 48 hrs by WST1 assay. Type of test: functional, cell-based. In a few lines:
(§1)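 Jurkat (2 × 10⁴ per well, 2 h settling) or U87MG (4 × 10³ per well, 24 h attachment) cells in serum-free medium. Exposed to compound (0.1-10 µM; DMSO stocks diluted in medium) for 48 h. Viability read by WST-1 (60 min, 37 °C, A450) against solvent controls, blank-subtracted. IC50 is the concentration giving 50% of control absorbance. Three experiments in triplicate.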

Test [4] can be described thus: Cytotoxicity against human U87MG cells after 48 hrs by WST1 assay. Format: functional, cell-based. The settings on record: u-87mg atcc. In a few lines:
as §1

Chain of Cannabinoid receptor 1 (P21554 whole entry): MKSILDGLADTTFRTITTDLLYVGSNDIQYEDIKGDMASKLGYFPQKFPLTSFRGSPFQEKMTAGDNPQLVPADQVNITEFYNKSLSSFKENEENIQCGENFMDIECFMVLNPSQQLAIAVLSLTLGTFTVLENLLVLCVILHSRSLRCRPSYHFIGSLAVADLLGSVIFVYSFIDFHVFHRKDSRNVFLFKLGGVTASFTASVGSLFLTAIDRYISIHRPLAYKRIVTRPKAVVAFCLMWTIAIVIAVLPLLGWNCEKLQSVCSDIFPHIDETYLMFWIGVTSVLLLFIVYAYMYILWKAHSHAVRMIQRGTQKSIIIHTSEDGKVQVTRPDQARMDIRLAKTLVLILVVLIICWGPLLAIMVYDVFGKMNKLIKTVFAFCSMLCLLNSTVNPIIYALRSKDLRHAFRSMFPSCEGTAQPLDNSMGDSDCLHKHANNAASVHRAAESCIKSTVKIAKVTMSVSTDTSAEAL
Chain of Cannabinoid receptor 2 (P34972 whole entry): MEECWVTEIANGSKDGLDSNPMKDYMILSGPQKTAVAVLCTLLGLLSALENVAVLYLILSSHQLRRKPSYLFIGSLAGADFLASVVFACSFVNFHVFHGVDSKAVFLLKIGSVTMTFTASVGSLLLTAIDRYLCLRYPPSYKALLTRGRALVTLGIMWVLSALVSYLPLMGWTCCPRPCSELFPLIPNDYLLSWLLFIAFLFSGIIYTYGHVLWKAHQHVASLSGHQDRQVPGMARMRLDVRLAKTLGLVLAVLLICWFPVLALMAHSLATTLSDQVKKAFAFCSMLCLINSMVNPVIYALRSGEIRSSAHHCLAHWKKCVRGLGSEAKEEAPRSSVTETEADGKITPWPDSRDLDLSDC

Take `CC1CCC(NC(=O)c2cc3cccnc3n(Cc3ccc(F)cc3)c2=O)CC1` (centres undefined): the Ki is 200 nM on Cannabinoid receptor 1 and 0.9 nM on Cannabinoid receptor 2.

For `COc1ccc(C(=O)c2c(C)n(CCN3CCOCC3)c3cc(I)ccc23)cc1`, in the test with Jurkat [1], the outcome was inactive.

Consider `CC1CCC(NC(=O)c2cc3cccnc3n(Cc3ccccc3)c2=O)CC1` (centres undefined), for which the Activity in test [2] was 20%; with Jurkat [3] it was “Dose-dependent effect”. For the same molecule, the values for the Ki at Cannabinoid receptor 1 and on Cannabinoid receptor 2 were 1600 nM and 7.8 nM, respectively. Moreover, the IC50 with Jurkat [3] was 5980 nM; in test [4] it was “Not Active”.

Regarding `O=C(NC1CCCCCC1)c1cc2cccnc2n(CCN2CCOCC2)c1=O`, the inhibitory constant (Ki) was 18 nM at Cannabinoid receptor 1 and 3 nM on Cannabinoid receptor 2.

Turning to `CC1CCC(NC(=O)c2cc3cccnc3n(CCN3CCOCC3)c2=O)CC1` (centres undefined), the Ki on Cannabinoid receptor 1 is 1000 nM; at Cannabinoid receptor 2, 1.9 nM.

On to `O=C(NC1CCCCC1)c1cc2cccnc2n(Cc2ccccc2)c1=O`, for which the inhibition constant (Ki) at Cannabinoid receptor 1 was 560 nM; at Cannabinoid receptor 2, 31 nM.

Consider `C[C@H]1CC[C@H](NC(=O)c2cc3cccnc3n(Cc3ccccc3)c2=O)CC1`, for which the Ki at Cannabinoid receptor 1 stood at 5250 nM; at Cannabinoid receptor 2 it was 39.8 nM.

As for `C[C@H]1CC[C@H](NC(=O)c2cc3cccnc3n(Cc3ccc(F)cc3)c2=O)CC1`, the results for the inhibition constant (Ki) at Cannabinoid receptor 1 and at Cannabinoid receptor 2 were 300 nM and 9 nM, respectively.

Consider `C[C@H]1CC[C@@H](NC(=O)c2cc3cccnc3n(Cc3ccc(F)cc3)c2=O)CC1`, for which the Ki worked out at 200 nM at Cannabinoid receptor 1 and 0.7 nM on Cannabinoid receptor 2.

For `CCCC(C)(C)c1ccc2c(c1)OC(C)(C)[C@@H]1CC=C(C)C[C@@H]21`, the inhibitory constant (Ki) on Cannabinoid receptor 2 turned out to be 3 nM.

Molecule `CCCn1c(C)c(C(=O)c2cccc3ccccc23)c2ccccc21` registered an Activity in test [2] of 20%. Besides, the IC50 with Jurkat [3] was 9600 nM; in test [4] it was “Not Active”.

For `C[C@H]1CC[C@@H](NC(=O)c2cc3cccnc3n(Cc3ccccc3)c2=O)CC1`, the Ki was found to be 1520 nM on Cannabinoid receptor 1 and 5.8 nM at Cannabinoid receptor 2.

As to `O=C(NC1CCCCC1)c1cc2cccnc2n(CCN2CCOCC2)c1=O`, the Ki at Cannabinoid receptor 1 stood at 560 nM; at Cannabinoid receptor 2, 7.9 nM.

With `CCCCn1c(=O)c(C(=O)NC2CCCCC2)cc2cccnc21`, the Ki is 5600 nM at Cannabinoid receptor 1 and 70 nM at Cannabinoid receptor 2.

For `O=C(NCCc1ccc(F)cc1)c1cc2cccnc2n(Cc2ccccc2)c1=O`, the values for the inhibitory constant (Ki) on Cannabinoid receptor 1 and at Cannabinoid receptor 2 were 6950 nM and 69.8 nM, respectively.

Take `O=C(NC1CCCCC1)c1cc2cccnc2n(Cc2ccc(F)cc2)c1=O`: the Ki came to 56 nM on Cannabinoid receptor 1 and 2.2 nM on Cannabinoid receptor 2.

On to `O=C(NC1CCCCCC1)c1cc2cccnc2n(Cc2ccc(F)cc2)c1=O`, for which the inhibition constant Ki at Cannabinoid receptor 1 stood at 9.6 nM; on Cannabinoid receptor 2 it was 0.7 nM.

Turning to `O=C(NC1CCCCCC1)c1cc2cccnc2n(Cc2ccccc2)c1=O`, the Ki at Cannabinoid receptor 1 was 960 nM; at Cannabinoid receptor 2, 22 nM.

In general, Ki refers to a measure of affinity in units of concentration, obtained from inhibition or displacement. Broadly, the IC50 is the concentration that inhibits the measured activity by half.
